Screening data (PubChem BioAssay)
APP 5UTR inh: APP translation inhibition | SH-SY5Y APP 5'UTR-luciferase reporter, luminescence | inhibition, % at 2 µM | actives 0.82% (n = 190,000) | AID 1285;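 active = inhibition above a set limit, derived from the sample mean plus 3 SD, cut at about 45% in these data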
b-catenin transl: alters nuclear translocation of beta-catenin in HeLa cells; immunofluorescence imaging; nuclear translocation activity, % at 5 µM; actives 0.3% (n = 190,000); AID 1665;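 active = nuclear translocation activity above 50% at 5 µM, with a well cell count of 50 or more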;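 also: per-cell ratio of nuclear to cytoplasmic median beta-catenin stain intensity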
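System: HeLa cells, endogenous beta-catenin; compound dosing: 5 µM primary single dose, 0.1% DMSO, 0.02–20 µM confirmation series; incubation: 24 h compound exposure at 37°C, 5% CO2; signal: beta-catenin immunofluorescence imaging with DAPI; evaluation: % activation, nuclear-to-cytoplasmic median beta-catenin signal ratio per cell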
L major viab: Leishmania major promastigote growth inhibition; Leishmania major promastigotes, resazurin fluorescence viability; AID 1063; actives 9% (n = 200,000); inhibition, % at 10 µM; in the data active = inhibition above about 50%;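 also: promastigotes grown with compound for 44 hours at 28 °C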
BaF3 tox: counter-screen for JAK2V617F inhibitors: parental Ba/F3 viability inhibitors. CellTiter-Glo ATP luminescence. inhibition, % at 5.6 µM. actives 1.1% (n = 220,000);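 active = inhibition above a per-campaign cutoff, the mean inhibition of all tested compounds plus 3 SD, cut at about 27% in these data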
MT stabilize HCS: stabilizes microtubules in HeLa cells | HeLa tubulin immunostaining HCS, 24 h; share of cells brighter than vehicle mean+2SD | % tubulin-high responders, % at 10 µM | actives 0.83% (n = 200,000) | AID 2205;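 active = plate Z-score above 3 for both tubulin-high and condensed-nucleus cell shares, with cell loss under 80%, at 10 µM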;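 also: anti alpha tubulin signal scored within the nucleus-defined area of each cell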
Ba/F3 V617F tox: reduce viability of Ba/F3 cells dependent on JAK2V617F. Ba/F3 EpoR-JAK2V617F viability, ATP luminescence. inhibition, % at 5.6 µM. actives 1.1% (n = 220,000). AID 1446;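 active = inhibition above the campaign mean plus 3 SD over all tested compounds, cut at about 24% in these data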;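 also: cytokine-independent growth of Ba/F3 cells driven by EpoR plus mutant JAK2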
Numbers stand for hits; i = inactive; nt = no result shown. Most compounds without a hit are left out; they make up all but 9.6% or so of the library.

SMILES	APP 5UTR inh	b-catenin transl	L major viab	BaF3 tox	MT stabilize HCS	Ba/F3 V617F tox
CCc1ccccc1NC(=O)CN(C)C(=O)Cn1ncc(Cl)c(Cl)c1=O	97	i	i	i	i	i
COc1ccc(-c2[nH]c(-c3ccc4c(c3)OCO4)nc2-c2ccccc2)cc1	i	i	64.8	i	i	i
CCOC(=O)c1ccccc1NC(=O)C1CC(=O)N(c2ccccc2)C1 (stereo not drawn)	i	i	i	i	i	i
COc1ccc(NC(=O)c2cccs2)cc1	i	i	i	i	i	i
COc1cc(OC)cc(C(=O)Nc2ccccc2-c2nnn(CC(N)=O)n2)c1	i	i	i	i	i	i
COc1cc(/C=N/NC(=O)c2ccc(N(C)S(=O)(=O)c3ccccc3)cc2)cc(OC)c1OC	i	i	100	i	i	i
CC(=O)Nc1ccc(OS(=O)(=O)c2c(C)cc(C)cc2C)cc1	i	i	80	i	i	i
CC(C)(O)CC[C@@H](O)[C@](C)(O)[C@H]1CC[C@@]2(O)C3=CC(=O)[C@@H]4C[C@@H](O)[C@@H](O)C[C@]4(C)C3CC[C@]12C (stereo partly drawn)	i	i	i	i	i	i
CSC(=CC(=O)c1ccc(F)cc1)SC	nt	i	nt	i	nt	i
CC(=O)c1ccc(NC(=O)CN(C)CC(=O)Nc2cccc(F)c2)cc1	i	i	i	i	i	i
CC(C)Oc1ccc(CCN=C(N)N=C(N)N)cc1Cl	i	i	81.4	35.8	i	i
N#CCN1CCCC(C(N)=O)C1 (stereo not drawn)	i	i	i	i	i	i
COc1ccc(/C=C/C(=O)OCC(=O)Nc2cc(C(F)(F)F)ccc2Cl)cc1	i	nt	i	i	i	i
CCOC(=O)COc1ccc2ccccc2c1/C=C/[N+](=O)[O-]	61.6	i	89.8	i	i	i
O=C(NCc1ccco1)c1cc([N+](=O)[O-])cc([N+](=O)[O-])c1	i	i	58	i	i	i
CCOC(=O)CCCCCN(Cc1ccccc1)S(=O)(=O)c1ccc([N+](=O)[O-])cc1	i	i	97	i	i	i
COc1ccc(/C(C)=N\NC(=O)c2ccc3c(c2)OCO3)cc1OC	i	i	i	i	i	i
CCN1CCN(c2cc(C)c3cc(NC(=S)N4CCOCC4)ccc3n2)CC1	i	i	i	i	i	i
COCCNC(=S)NC(=O)CC12CC3CC(CC(C3)C1)C2	i	i	88	i	i	i
O=C(CCSc1ccccc1)Nc1nccs1	i	i	i	i	i	i
Cc1cccc(NC(=O)CSc2nnc(NC(=O)c3ccc(S(=O)(=O)N4CCOCC4)cc3)s2)c1C	i	i	86.7	i	i	i
O=C(Nc1cnccc1C(F)(F)F)NC1CCCCC1	nt	i	nt	i	nt	i
CN(C)c1ccc(/C=C(/C(=O)c2ccc(Cl)cc2Cl)n2cncn2)cc1	i	i	51	i	i	i
CCN(CC)c1ccc(/C=N/NC(=O)c2c(Cl)cnn2C)c(O)c1	59.6	i	98.7	i	i	i
CC1CCc2c(sc3ncn(CC(=O)N=Nc4c(O)[nH]c5ccccc45)c(=O)c23)C1 (stereo not drawn)	nt	i	nt	i	nt	i
SMILES	APP 5UTR inh	b-catenin transl	L major viab	BaF3 tox	MT stabilize HCS	Ba/F3 V617F tox
CSC1=NC(C(Cl)(Cl)Cl)N=C(c2ccc(C)cc2)N1 (stereo not drawn)	71	108	i	64	i	83
c1ccc(CN2CCN(c3nc(-c4ccccn4)nc4ccccc34)CC2)cc1	i	i	100	i	i	i
CCOC(=O)c1oc2ccc(S(=O)(=O)Nc3ccc4c(c3)n(C)c(=O)n4C)cc2c1C	i	i	i	i	i	i
COc1cccc(NC(=O)C(Sc2nnc(-c3ccncc3)n2-c2ccc(Cl)cc2)c2ccccc2)c1 (stereo not drawn)	i	nt	53	i	i	i
O=C(c1ccc(CN2CCOCC2)cc1)N1CCC(Cc2ccccc2)CC1	i	i	87.4	i	i	i
COc1ccccc1C(=O)COC(=O)c1ccc(N(C)C)cc1	i	i	i	i	i	i
CCOC(=O)N1CCN(C2=Nc3cccc4cccc2c34)CC1	i	i	i	i	i	i
O=C(/C=C/c1ccco1)Nc1ccc(-c2nc3ccccc3[nH]2)cc1	86	i	i	i	i	i
Nc1nc(-c2ccccn2)nc(N)c1Cc1c(F)cccc1Cl	i	i	101	i	i	i
COc1ccccc1OS(=O)(=O)c1ccc(NC(C)=O)cc1	i	i	i	i	i	i
COc1cccc(C2SCC(=O)N2c2ccc(Cl)cc2)c1OC (stereo not drawn)	i	i	67	i	i	i
COc1cc(CNCCO)cc(Cl)c1OCc1ccccc1Cl	i	i	99	i	i	i
CS(=O)(=O)Nc1ccc(C2=NN(S(C)(=O)=O)C(c3ccc4c(c3)OCO4)C2)cc1 (stereo not drawn)	i	i	i	i	i	i
Cc1ccc(CCC(=O)Nc2ncc(Cc3cccc(Cl)c3Cl)s2)o1	96	100	i	i	i	i
O=c1[nH]c(/C=C/c2ccc(OC(F)F)cc2)nc2c1cnn2-c1ccccc1	i	i	i	i	i	i
O=C1NC(=S)N(c2cccc(Cl)c2)C12CCCCC2	i	i	52	i	i	i
Cc1nc2c(sc3nc4c(cc32)COC(C)(C)C4)c(=O)n1CC(=O)NCc1ccco1	i	nt	i	79	28	76
S=C(NN=C1C2CC3CC(C2)CC1C3)Nc1ccccc1	i	i	99	i	i	i
CN(C)c1ccc(/C=C(\C#N)c2ccccc2)cc1	nt	i	nt	76	nt	83
CCOc1ccc(-c2nnc(NC(=O)c3ccc(OCC(C)C)c(OC)c3)o2)cc1	i	i	98	i	i	i
CC(C)C(NC(=O)c1ccccc1)C(=O)NCCc1ccccc1 (stereo not drawn)	i	i	i	i	i	i
COc1ccc(-n2c(NCCN(C)C)nc3sc4c(c3c2=O)CCCCC4)cc1	i	nt	58	i	i	i
C=CCn1c(=O)/c(=C2/SC(C)=C(C)N2CC)s/c1=C1/C(=O)N(C)C(=S)N1c1ccccc1	i	nt	i	i	i	i
COc1ccc(Nc2nc(Nc3ccc(OC)cc3OC)nc(N3CCN(C)CC3)n2)c(OC)c1	i	i	76.6	i	i	i
COC(C[C@H](O)C[C@@H](O)COCc1ccccc1)OC	nt	i	nt	nt	nt	nt
N#C/C(=N\Nc1ccc(Cl)cc1)C(=N)N1CCCCC1	i	i	72.7	i	i	i
CC(C)CNC(=O)c1coc(=O)c(Br)c1	47	i	i	i	i	i
Cc1cccc2cc(C#N)c(N3CCN(C)CC3)nc12	i	i	i	i	i	i
CCCCN(C)S(=O)(=O)c1ccc(C(=O)Nc2nnc(-c3ccco3)o2)cc1	i	i	96.2	i	i	i
COc1ccc(CNS(=O)(=O)NCc2ccc(C)cc2)cc1	i	i	i	i	i	i
